Series [1] is described as follows: melting temperature; fluorescence melt of hairpins on a sequencing array, two-state fit, raised by 9.35 °C to match UV melts. Conditions: sodium 0.088 M. An outline of the steps:
(§1)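 Melting temperature and folding enthalpy were derived from bootstrapped two-state fits. The fitted temperatures were raised by 9.35 °C to agree with UV melts, and four replicates were combined by inverse variance. The underlying data were Cy3 fluorescence images of library hairpins, with annealed Cy3 and quencher oligos, on a sequenced MiSeq flow cell in 50 mM Na-HEPES pH 8.0, 25 mM NaCl, taken in 2.5 °C steps up to 60 °C, normalised to pre-quench Cy3 and to control constructs.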

Series [2] can be described thus: folding enthalpy; higher = less favourable; fluorescence melt of hairpins on a sequencing array, two-state fit. Conditions: sodium 0.088 M. The gist of the method:
as §1

Data on 36 sequences can be found in the array DNA melting data of Ke et al. (doi:10.1101/2024.01.08.574731).

In the case of GTAGCGGGAAACCGTTGC (.(.(((....))).).), the Tm in series [1] was 35.3 °C. Also, the folding enthalpy in series [2] is -19.2 kcal/mol.

On to GTAGCGGGAAACTGCTAC (((((.(....).))))), for which, in series [1], the Tm is 53.6 °C. In series [2], the folding enthalpy was -37.1 kcal/mol.

For GTAGCGTCGAAAGACTAC (((..(((....)))))), the Tm in series [1] was found to be 24.7 °C. In addition, the folding enthalpy in series [2] was -9.24 kcal/mol.

On to GTAGCTCGAAAGAGATAC (((.(((....))).))), for which the Tm in series [1] was 54.9 °C. In addition, the folding enthalpy in series [2] is -43.5 kcal/mol.

Regarding GTAGCTGAAAAGCTAC ((((((....)))))), the Tm in series [1] amounted to 60 °C. Also, the folding enthalpy in series [2] was -37.9 kcal/mol.

On to GTAGCTGGAAACAGTTAC (((.(((....))).))), for which, in series [1], the Tm was 42.8 °C. For the same sequence, the folding enthalpy in series [2] was -32.8 kcal/mol.

In the case of GTAGCTGGAAACAGTTGC (.(.(((....))).).), the Tm in series [1] was 30.8 °C. Further, the folding enthalpy in series [2] was -14.5 kcal/mol.

Regarding GTAGCTGGAAACGGCTAC (((((.(....).))))), the Tm in series [1] came out at 52.5 °C. Besides, the folding enthalpy in series [2] was -40.8 kcal/mol.

In the case of GTAGGACCGAAAGGTTAC (((..(((....)))))), the Tm in series [1] turned out to be 28.5 °C. Moreover, the folding enthalpy in series [2] was -12.7 kcal/mol.

In the case of GTAGGACGAAAGTCGTAC (((.(((....))).))), in series [1], the Tm is 53.2 °C. In addition, in series [2], the folding enthalpy was -35.6 kcal/mol.

As for GTAGGACGAAAGTCTTAC (((.(((....))).))), in series [1], the Tm worked out at 47.7 °C. Further, the folding enthalpy in series [2] is -26.2 kcal/mol.

On to GTAGGAGGAAACTCCCAC ((.((((....)))).)), for which, in series [1], the Tm is 30.9 °C. For the same sequence, the folding enthalpy in series [2] was -16.4 kcal/mol.

Consider GTAGGCGAAAGCCCCTAC ((((((....)))..))), for which the Tm in series [1] was 23.7 °C. Further, the folding enthalpy in series [2] was -7.29 kcal/mol.

Take GTAGGCGAAAGCCCTAC ((((((....))).))): the Tm in series [1] was found to be 47.7 °C. Besides, in series [2], the folding enthalpy was -14.8 kcal/mol.

With GTAGGCGAAAGCCGTTAC ((((((....)))..))), in series [1], the Tm came out at 39.8 °C. The folding enthalpy in series [2] was -8.81 kcal/mol.

Turning to GTAGGCGAAAGCCTTAC ((((((....))).))), the Tm in series [1] amounted to 44.9 °C. Also, the folding enthalpy in series [2] was -9.64 kcal/mol.

As to GTAGGCGGAAACGCTTGC (.(.(((....))).).), the Tm in series [1] was determined as 30.3 °C. Further, in series [2], the folding enthalpy is -11.6 kcal/mol.

With GTAGGGGGAAACCCCTAC (((((((....))))))), the Tm in series [1] amounted to 61.9 °C. Also, the folding enthalpy in series [2] was -37.4 kcal/mol.

As for GTAGGTCCGAAAGGATAC (((..(((....)))))), the Tm in series [1] amounted to 28.8 °C. For the same sequence, the folding enthalpy in series [2] was -12.1 kcal/mol.

With GTAGGTCGAAAGACTAC (((.(((....)))))), in series [1], the Tm was determined as 43.3 °C. For the same sequence, in series [2], the folding enthalpy was -17.6 kcal/mol.

As for GTAGGTCGAAAGACTTAC (((.(((....))).))), the Tm in series [1] worked out at 47.9 °C. In addition, the folding enthalpy in series [2] is -27.3 kcal/mol.

GTAGTAGCGAAAGCTTAC (((..(((....)))))): in series [1], the Tm amounted to 30.5 °C. For the same sequence, in series [2], the folding enthalpy is -11.3 kcal/mol.

Regarding GTAGTAGGAAACTACCAC ((.((((....)))).)), the Tm in series [1] worked out at 32.2 °C. For the same sequence, in series [2], the folding enthalpy was -17.2 kcal/mol.

Consider GTAGTCACGAAAGTGTAC (((..(((....)))))), for which, in series [1], the Tm came out at 30.5 °C. In series [2], the folding enthalpy was -12 kcal/mol.

For GTAGTCCGAAAGGATTAC (((.(((....))).))), in series [1], the Tm came out at 49.4 °C. In addition, the folding enthalpy in series [2] is -34.5 kcal/mol.

For the sequence GTAGTCGAAAGACATTAC ((((((....)))..))), the Tm in series [1] came to 23.5 °C. Moreover, the folding enthalpy in series [2] was -9.35 kcal/mol.

Consider GTAGTCGAAAGACTATAC ((((((....)))..))), for which, in series [1], the Tm came out at 42 °C. Also, the folding enthalpy in series [2] is -13.2 kcal/mol.

As for GTAGTCGGAAACGACTGC (.(((((....))))).), the Tm in series [1] turned out to be 53.7 °C. Besides, in series [2], the folding enthalpy is -29 kcal/mol.

GTAGTGACGAAAGTCTAC (((..(((....)))))): the Tm in series [1] turned out to be 29.7 °C. In series [2], the folding enthalpy is -15.9 kcal/mol.

With GTAGTGCGAAAGCATTAC (((.(((....))).))), in series [1], the Tm was 51 °C. For the same sequence, the folding enthalpy in series [2] was -25.6 kcal/mol.

GTAGTGGAAACACTAC ((((((....)))))): the Tm in series [1] was determined as 53.4 °C. The folding enthalpy in series [2] is -45.9 kcal/mol.

As to GTAGTGGGAAACCATTAC (((.(((....))).))), the Tm in series [1] is 38.1 °C. In addition, in series [2], the folding enthalpy was -32 kcal/mol.

As to GTAGTGGGAAACCGCTAC ((((.((....)).)))), the Tm in series [1] was 51.5 °C. Besides, the folding enthalpy in series [2] was -48.7 kcal/mol.

As to GTAGTTACGAAAGTATAC (((..(((....)))))), the Tm in series [1] came to 23.9 °C. For the same sequence, the folding enthalpy in series [2] was -10.3 kcal/mol.

For the sequence GTAGTTCGAAAGAAATAC (((.(((....))).))), the Tm in series [1] was determined as 42.2 °C. Besides, the folding enthalpy in series [2] was -29.2 kcal/mol.

With GTAGTTCGAAAGAATTAC (((.(((....))).))), the Tm in series [1] was 42.4 °C. The folding enthalpy in series [2] was -26.8 kcal/mol.
